# Laboratory results from ChEMBL document CHEMBL3286277, “Discovery of N-sulfonyl-7-azaindoline derivatives as potent, orally available and selective M(4) muscarinic acetylcholine receptor agonists” (Bioorg Med Chem Lett, 2014).
# Activity calls are given as the source filed them. No cut-off for these calls is given here.
# Legend:
# [1] = molecular target: Voltage-gated inwardly rectifying potassium channel KCNH2 (Homo sapiens, UniProt Q12809); assay: Inhibition of human ERG tail current after 5 mins by patch-clamp method
# Voltage-gated inwardly rectifying potassium channel KCNH2, sequence (Q12809 whole entry): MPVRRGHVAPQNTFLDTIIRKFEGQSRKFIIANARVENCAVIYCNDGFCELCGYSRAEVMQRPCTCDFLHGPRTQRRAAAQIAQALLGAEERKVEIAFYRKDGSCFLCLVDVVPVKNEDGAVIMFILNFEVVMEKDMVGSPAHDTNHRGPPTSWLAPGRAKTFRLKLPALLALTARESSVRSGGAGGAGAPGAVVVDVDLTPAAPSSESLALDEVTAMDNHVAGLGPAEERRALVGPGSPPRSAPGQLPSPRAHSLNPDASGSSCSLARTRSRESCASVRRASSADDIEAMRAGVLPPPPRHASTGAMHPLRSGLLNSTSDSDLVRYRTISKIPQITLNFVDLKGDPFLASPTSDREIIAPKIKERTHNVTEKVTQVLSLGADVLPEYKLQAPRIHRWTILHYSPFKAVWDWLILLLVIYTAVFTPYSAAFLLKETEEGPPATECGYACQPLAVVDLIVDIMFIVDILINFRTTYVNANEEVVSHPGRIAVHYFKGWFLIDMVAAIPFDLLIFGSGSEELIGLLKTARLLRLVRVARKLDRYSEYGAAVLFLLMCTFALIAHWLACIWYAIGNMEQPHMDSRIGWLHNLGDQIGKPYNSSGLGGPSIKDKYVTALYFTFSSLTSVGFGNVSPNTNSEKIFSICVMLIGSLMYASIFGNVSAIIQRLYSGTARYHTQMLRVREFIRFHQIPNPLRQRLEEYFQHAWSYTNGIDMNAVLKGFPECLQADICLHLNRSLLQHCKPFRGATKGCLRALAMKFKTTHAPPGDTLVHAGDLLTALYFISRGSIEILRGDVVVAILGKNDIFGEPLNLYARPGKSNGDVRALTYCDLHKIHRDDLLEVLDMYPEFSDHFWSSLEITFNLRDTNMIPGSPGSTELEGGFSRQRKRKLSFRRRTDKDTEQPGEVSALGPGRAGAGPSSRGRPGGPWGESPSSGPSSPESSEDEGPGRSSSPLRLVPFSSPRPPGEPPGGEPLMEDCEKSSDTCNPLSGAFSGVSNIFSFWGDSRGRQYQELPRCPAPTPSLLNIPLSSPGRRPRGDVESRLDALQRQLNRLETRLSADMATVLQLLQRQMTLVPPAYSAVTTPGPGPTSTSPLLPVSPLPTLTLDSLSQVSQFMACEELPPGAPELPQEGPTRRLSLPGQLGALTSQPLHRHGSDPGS
# [2] = molecular target: T1, Muscarinic acetylcholine receptor M4 (Homo sapiens) (UniProt P08173); assay: Agonist activity at human muscarinic acetylcholine receptor M4 expressed in CHO cells assessed as calcium mobilization at 0.3 uM by FLIPR assay relative to acetylcholine; format: functional, cell-based
# T1 sequence (whole entry): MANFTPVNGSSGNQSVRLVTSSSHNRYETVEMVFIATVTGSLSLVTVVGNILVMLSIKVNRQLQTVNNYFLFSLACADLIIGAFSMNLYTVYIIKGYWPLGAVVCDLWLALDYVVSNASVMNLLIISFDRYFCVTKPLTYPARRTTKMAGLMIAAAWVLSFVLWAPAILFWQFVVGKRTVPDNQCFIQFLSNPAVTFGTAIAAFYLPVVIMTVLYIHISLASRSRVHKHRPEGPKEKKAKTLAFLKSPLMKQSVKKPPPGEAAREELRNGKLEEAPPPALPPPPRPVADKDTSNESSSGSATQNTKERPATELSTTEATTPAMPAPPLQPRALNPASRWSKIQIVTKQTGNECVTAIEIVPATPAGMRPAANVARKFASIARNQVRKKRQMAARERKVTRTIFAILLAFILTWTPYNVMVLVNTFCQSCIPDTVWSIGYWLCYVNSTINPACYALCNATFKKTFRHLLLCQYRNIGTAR
# [3] = molecular target: T2, Muscarinic acetylcholine receptor M2 (Homo sapiens) (UniProt P08172); assay: Agonist activity at human muscarinic acetylcholine receptor M2 expressed in CHO cells assessed as calcium mobilization at 0.3 uM by FLIPR assay relative to acetylcholine; format: functional, cell-based
# T2 sequence (whole entry): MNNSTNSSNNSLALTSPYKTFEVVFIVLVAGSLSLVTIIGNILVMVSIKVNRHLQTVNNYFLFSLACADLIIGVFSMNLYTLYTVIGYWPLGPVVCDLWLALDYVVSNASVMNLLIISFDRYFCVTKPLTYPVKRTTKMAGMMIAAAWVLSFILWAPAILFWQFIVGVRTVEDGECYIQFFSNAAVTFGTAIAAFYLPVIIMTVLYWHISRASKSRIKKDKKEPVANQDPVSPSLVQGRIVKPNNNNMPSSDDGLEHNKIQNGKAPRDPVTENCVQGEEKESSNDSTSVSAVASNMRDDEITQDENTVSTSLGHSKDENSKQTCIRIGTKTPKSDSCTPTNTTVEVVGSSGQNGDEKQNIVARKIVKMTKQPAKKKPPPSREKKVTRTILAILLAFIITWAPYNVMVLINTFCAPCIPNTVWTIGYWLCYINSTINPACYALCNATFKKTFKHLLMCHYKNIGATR
# [4] = molecular target: Muscarinic acetylcholine receptor M3 (Homo sapiens) (UniProt P20309); assay: Agonist activity at human muscarinic acetylcholine receptor M3 expressed in CHO cells assessed as calcium mobilization at 0.3 uM by FLIPR assay relative to acetylcholine; format: functional, cell-based
# Muscarinic acetylcholine receptor M3 (Homo sapiens), sequence (P20309 whole entry, looked up): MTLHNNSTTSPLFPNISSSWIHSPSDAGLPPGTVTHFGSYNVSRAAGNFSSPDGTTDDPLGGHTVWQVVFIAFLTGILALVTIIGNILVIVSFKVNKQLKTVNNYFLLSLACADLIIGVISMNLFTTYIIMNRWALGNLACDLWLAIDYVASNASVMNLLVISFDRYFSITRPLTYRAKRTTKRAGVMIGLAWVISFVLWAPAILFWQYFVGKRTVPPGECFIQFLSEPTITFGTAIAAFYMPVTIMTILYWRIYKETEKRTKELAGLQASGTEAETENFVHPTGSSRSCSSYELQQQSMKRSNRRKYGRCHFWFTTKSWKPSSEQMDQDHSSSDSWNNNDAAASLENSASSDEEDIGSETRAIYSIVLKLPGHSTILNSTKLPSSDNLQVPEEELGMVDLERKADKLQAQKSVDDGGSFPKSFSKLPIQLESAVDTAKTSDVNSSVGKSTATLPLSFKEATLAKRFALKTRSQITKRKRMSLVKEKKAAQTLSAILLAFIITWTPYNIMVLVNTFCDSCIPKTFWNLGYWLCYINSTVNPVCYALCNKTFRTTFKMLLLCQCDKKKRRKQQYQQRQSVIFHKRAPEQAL
# [5] = molecular target: T3, Muscarinic acetylcholine receptor M1 (Homo sapiens) (UniProt P11229); assay: Agonist activity at human muscarinic acetylcholine receptor M1 expressed in CHO cells assessed as calcium mobilization at 0.3 uM by FLIPR assay relative to acetylcholine; format: functional, cell-based
# T3 sequence (whole entry): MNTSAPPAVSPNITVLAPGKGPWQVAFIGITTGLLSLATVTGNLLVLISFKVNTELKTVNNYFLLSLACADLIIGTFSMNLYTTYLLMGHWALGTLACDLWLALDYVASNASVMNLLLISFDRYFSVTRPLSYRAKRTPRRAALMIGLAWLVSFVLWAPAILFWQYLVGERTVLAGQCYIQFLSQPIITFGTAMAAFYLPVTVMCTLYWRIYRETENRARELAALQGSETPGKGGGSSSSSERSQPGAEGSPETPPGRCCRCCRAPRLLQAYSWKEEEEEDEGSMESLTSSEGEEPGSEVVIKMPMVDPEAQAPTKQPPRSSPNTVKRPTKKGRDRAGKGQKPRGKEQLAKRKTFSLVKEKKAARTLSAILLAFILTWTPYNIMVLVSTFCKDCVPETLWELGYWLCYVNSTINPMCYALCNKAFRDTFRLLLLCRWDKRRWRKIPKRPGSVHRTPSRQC
# [6] = molecular target: T4, Muscarinic acetylcholine receptor M4 (Homo sapiens, UniProt P08173); assay: Agonist activity at human muscarinic acetylcholine receptor M4 expressed in CHO cells assessed as calcium mobilization by FLIPR assay; format: functional, cell-based
# T4 sequence (P08173 whole entry): T1 sequence (whole entry)
# [7] = molecular target: T1, Muscarinic acetylcholine receptor M4 (Homo sapiens); assay: Intrinsic activity at human muscarinic acetylcholine receptor M4 expressed in CHO cells assessed as calcium mobilization by FLIPR assay relative to acetylcholine; format: functional, cell-based
# [8] = molecular target: T5, Muscarinic acetylcholine receptor M1 (Homo sapiens, UniProt P11229); assay: Agonist activity at human muscarinic acetylcholine receptor M1 expressed in CHO cells assessed as calcium mobilization by FLIPR assay; format: functional, cell-based
# T5 sequence (P11229 whole entry): T3 sequence (whole entry)
# [9] = molecular target: T6, Muscarinic acetylcholine receptor M5 (Homo sapiens) (UniProt P08912); assay: Agonist activity at human muscarinic acetylcholine receptor M5 expressed in CHO cells assessed as calcium mobilization at 10 uM by FLIPR assay relative to acetylcholine; format: functional, cell-based
# T6 sequence (whole entry): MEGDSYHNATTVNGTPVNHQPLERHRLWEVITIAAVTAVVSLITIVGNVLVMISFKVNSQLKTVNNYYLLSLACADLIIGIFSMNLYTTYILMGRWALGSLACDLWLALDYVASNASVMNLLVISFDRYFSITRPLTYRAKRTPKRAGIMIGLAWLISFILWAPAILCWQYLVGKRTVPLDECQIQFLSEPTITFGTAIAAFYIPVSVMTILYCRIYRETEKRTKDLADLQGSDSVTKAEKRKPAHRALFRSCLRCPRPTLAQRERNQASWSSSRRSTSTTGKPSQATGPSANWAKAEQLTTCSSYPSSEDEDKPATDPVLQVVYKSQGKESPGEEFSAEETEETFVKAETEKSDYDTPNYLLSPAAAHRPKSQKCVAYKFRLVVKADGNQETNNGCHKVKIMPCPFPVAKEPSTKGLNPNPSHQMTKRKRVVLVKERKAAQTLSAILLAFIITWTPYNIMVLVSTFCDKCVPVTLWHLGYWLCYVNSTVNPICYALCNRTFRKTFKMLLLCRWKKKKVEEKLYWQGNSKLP
# [10] = molecular target: T3, Muscarinic acetylcholine receptor M1 (Homo sapiens); assay: Intrinsic activity at human muscarinic acetylcholine receptor M1 expressed in CHO cells assessed as calcium mobilization by FLIPR assay relative to acetylcholine; format: functional, cell-based
# [11] = Ratio of drug level in brain to plasma in rat; format: ADME; settings: brain and plasma, read-out: BPR
# [12] = molecular target: Histamine H1 receptor (Homo sapiens) (UniProt P35367); assay: Binding affinity to human histamine H1 receptor at 3 uM by radioligand displacement assay relative to control
# Histamine H1 receptor (Homo sapiens), sequence (P35367 whole entry): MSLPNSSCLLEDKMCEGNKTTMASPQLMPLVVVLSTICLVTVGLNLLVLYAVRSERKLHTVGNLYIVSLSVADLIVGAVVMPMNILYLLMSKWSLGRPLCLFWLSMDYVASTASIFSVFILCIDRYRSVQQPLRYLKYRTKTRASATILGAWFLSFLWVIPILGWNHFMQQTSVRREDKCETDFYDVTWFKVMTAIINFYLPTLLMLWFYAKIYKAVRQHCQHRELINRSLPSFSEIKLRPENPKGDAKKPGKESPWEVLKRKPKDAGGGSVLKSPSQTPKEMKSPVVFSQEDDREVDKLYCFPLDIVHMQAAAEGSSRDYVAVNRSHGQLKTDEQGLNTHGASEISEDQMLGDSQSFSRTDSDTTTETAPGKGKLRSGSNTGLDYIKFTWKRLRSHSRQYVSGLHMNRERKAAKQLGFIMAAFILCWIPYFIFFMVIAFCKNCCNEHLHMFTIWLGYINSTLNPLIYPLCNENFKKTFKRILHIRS
# Rattus norvegicus = assay: Antipsychotic activity in po dosed Sprague-Dawley rat assessed as reversal of methamphetamine-induced hyperlocomotion administered 60 mins prior to methamphetamine challenge measured for 10 to 80 mins post methamphetamine challenge; format: functional, organism-based
# Summary of the method: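 Rats were dosed orally with test compound (1–10 mg/kg) or vehicle 60 min before methamphetamine (0.1 mg/kg, ip). Locomotor activity was recorded for 80 min starting 10 min after the methamphetamine injection. Values are mean ± SEM, n = 6.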
# [13] = molecular target: T3, Muscarinic acetylcholine receptor M1 (Homo sapiens); assay: Competitive antagonist activity at human muscarinic acetylcholine receptor M1 expressed in CHO cells assessed as inhibition of ACh-induced calcium mobilization; format: functional, cell-based
# [14] = molecular target: D(2) dopamine receptor (Homo sapiens) (UniProt P14416); assay: Binding affinity to human dopamine D2 receptor at 3 uM by radioligand displacement assay relative to control
# D(2) dopamine receptor (Homo sapiens), sequence (P14416 whole entry): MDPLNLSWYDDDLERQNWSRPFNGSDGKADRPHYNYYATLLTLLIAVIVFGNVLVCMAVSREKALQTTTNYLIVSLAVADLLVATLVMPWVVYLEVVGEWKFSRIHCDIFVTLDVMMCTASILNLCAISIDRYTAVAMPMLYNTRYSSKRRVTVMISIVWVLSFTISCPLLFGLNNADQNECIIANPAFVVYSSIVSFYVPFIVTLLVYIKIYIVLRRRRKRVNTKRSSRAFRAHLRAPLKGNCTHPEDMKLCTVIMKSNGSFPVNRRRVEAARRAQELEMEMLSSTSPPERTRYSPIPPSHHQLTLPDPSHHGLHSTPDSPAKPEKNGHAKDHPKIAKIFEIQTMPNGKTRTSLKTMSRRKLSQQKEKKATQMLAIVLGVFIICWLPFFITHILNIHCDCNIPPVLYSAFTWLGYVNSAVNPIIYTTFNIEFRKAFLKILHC
# P-gp = assay: Activity of p-gp (unknown origin) assessed as efflux ratio; format: ADME; settings: human, not told
# [15] = molecular target: T7, Alpha-1D adrenergic receptor (Homo sapiens) (UniProt P25100); assay: Binding affinity to human adrenaline alpha-1D receptor at 3 uM by radioligand displacement assay relative to control
# T7 sequence (whole entry): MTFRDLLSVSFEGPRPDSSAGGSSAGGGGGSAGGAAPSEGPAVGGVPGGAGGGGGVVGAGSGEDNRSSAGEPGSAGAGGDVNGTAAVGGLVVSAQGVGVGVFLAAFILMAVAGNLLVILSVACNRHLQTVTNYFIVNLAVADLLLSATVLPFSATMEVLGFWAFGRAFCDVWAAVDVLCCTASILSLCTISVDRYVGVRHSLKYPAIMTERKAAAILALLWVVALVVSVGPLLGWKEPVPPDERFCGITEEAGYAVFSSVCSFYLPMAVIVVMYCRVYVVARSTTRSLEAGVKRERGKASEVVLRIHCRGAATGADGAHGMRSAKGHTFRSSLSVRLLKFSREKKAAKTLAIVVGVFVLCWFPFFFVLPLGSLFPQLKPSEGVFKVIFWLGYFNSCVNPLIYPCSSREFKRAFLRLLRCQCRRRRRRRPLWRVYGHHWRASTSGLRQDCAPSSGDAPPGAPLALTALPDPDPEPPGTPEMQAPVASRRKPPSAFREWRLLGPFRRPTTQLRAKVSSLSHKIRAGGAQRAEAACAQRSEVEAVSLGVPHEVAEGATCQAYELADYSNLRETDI
# [16] = Oral bioavailability in rat at 1 mg/kg; format: ADME, organism-based; settings: in vivo
Emax [2] [%],Structure (SMILES),IC50 [1] [nM],Emax [3] [%],Emax [4] [%],Emax [5] [%],EC50 [6] [nM],Intrinsic activity [7] [%],Emax [9] [%],further results
3,CC(C)OC(=O)N1CCC(C)(CN2CCC3(CC2)CN(S(C)(=O)=O)c2ncccc23)CC1,2750,,,,,,,
52,COC(=O)N1CCC(C)(CN2CCC3(CC2)CN(S(C)(=O)=O)c2ncccc23)CC1,,2,1,3,,,,
4,CCOC(=O)N1[C@@H]2CC[C@H]1C[C@H](CN1CCC3(CC1)CN(S(C)(=O)=O)c1ncccc13)C2,,,,,,,,
2,CC1(CN2CCC3(CC2)CN(S(C)(=O)=O)c2ncccc23)CCN(C(=O)OC(C)(C)C)CC1,,,,,,,,

Structure (SMILES),Emax [2] [%],IC50 [1] [nM],Emax [3] [%],Emax [4] [%],Emax [5] [%],EC50 [6] [nM],Intrinsic activity [7] [%],Emax [9] [%],further results
CCOC(=O)N1CCC(CN2CCC3(CC2)CN(S(C)(=O)=O)c2ncccc23)CC1,88,1900,12,7,20,93,83,3,EC50 [8]: 352 nM; Intrinsic activity [10]: 59%
CCOC(=O)N1CCC(C)(CN2CCC3(CC2)CN(S(C)(=O)=O)c2ncccc23)CC1,94,3630,3,4,5,13,81,3,Kp [11]: 0.9; inhibition [12]: 27%; Activity (Rattus norvegicus): Dose-dependent effect; inhibition [13]: Active; inhibition [14]: 0%; efflux ratio (P-gp): 0.9; inhibition [15]: 0%; bioavailability [16]: 49%
